Hsp70 act = Hsp70 transcriptional activation, primary screen. HeLa Hsp70 promoter luciferase reporter, luminescence; scaled: vehicle 0, proteasome-inhibitor control 100%. activation, % at 10 µM. 200,000 compounds, 0.04% hits;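 active = activation above the mean across all tested compounds plus 3 SD, cutoff set per campaign, cut at about 5.5% in these data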;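 note: 100% = MG132 at 30 µM as the positive control and 0% = DMSO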
PGE2 EP2 inh = inhibitors of human EP2 prostaglandin E2 receptor; P43116; C6 glioma cells expressing human EP2, cAMP TR-FRET; cells stimulated with saturating PGE2; inhibition, % at 25 µM; 260,000 compounds, 0.52% hits; AID 1422;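 active = percent inhibition above 40 after rounding to a whole number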;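 note: rat C6 glioma host cells with rolipram phosphodiesterase inhibitor present; the protocol text gives 20 µM as final concentration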
Target sequence (P43116 whole entry, looked up): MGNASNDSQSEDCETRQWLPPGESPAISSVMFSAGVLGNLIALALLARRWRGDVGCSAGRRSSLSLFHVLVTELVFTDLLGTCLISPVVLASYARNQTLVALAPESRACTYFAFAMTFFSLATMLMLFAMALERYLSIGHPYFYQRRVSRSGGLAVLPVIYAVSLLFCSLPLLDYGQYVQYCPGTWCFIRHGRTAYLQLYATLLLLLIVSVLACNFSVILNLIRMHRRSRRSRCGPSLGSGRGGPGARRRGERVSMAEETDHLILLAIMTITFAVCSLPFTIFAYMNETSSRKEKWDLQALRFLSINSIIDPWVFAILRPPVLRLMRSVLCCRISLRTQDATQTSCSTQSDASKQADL
Dynein transport = dynein cargo transport inhibition; 3617.4 mouse cells, GR-EGFP nuclear translocation imaging; test concentration mostly 20 µM; stimulated with dexamethasone, 1 µM; hits give low values; z-score, hits read low; 220,000 compounds, 0.47% hits; AID 1381;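 active = plate z-score of nuclear minus cytoplasmic receptor signal below a set negative limit, without overly bright fluorescence or cell loss, cut at about -3.5 in these data, passing the limit was not always enough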;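 note: z-score of nuclear minus cytoplasmic ring GR-EGFP intensity difference per well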
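Buffer or medium: tet-free, stripped-serum medium; reagent: dexamethasone at 1.0 µM final, 30 min; incubation: 48 h induction, 1 h compound, 30 min dex at 37 °C; measured by: formaldehyde fixation, Hoechst nuclear stain, 10x automated fluorescence imaging; read-out: nuclear-to-cytoplasmic GR-EGFP distribution per well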
EP2 mod = EP2 receptor (human) modulation; P43116; EP2-expressing cells, cAMP HTRF FRET, PGE2 co-stimulation; induction, % at 25 µM; 260,000 compounds, 0.83% hits; AID 940;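 active = compounds whose cAMP rise, as percent of the full-agonist control response, exceeds 60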;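 note: rat C6 glioma line stably carrying human EP2 under a CMV promoter; the protocol text gives 20 µM as final concentration; 100% = response of wells given 1 µM PGE2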
The depositor's hits bear a star; i = inactive; / = no result shown; + = active, no number; ! = repeats disagree. Hits are enriched below; roughly 1.7% of the tested compounds scored in any of these assays.

SMILES | Hsp70 act | PGE2 EP2 inh | Dynein transport | EP2 mod
Cc1nn(C)c(C)c1CCC(=O)NC(C)Cn1nc2c(C)cc3ccccc3n2c1=O (configuration not stated) | / | 6.4 | / | -10.7
COc1ccc2[nH]c(=O)c(CN(CC3CCCO3)C(=O)Nc3ccc(F)cc3)cc2c1 (configuration not stated) | -0.3 | 41.0* | 1.06 | -45.0
O=C(O)c1ccc(-c2ccc(/C=N/Nc3ccc([N+](=O)[O-])cc3)o2)cc1 | / | 46.1* | 0.757 | -78.9
COC(=O)c1cc(=O)n(Cc2ccco2)c(=Nc2ccc(F)cc2)s1 | 0.0 | 11.0 | -4.64* | 47.3
O=C(CN1CCOCC1)Nc1sc2c(c1C(=O)c1cccc(F)c1)CCC2 | / | 10.4 | / | 68.3*
N#C/C(=C\c1ccc([N+](=O)[O-])o1)c1nc2ccccc2[nH]1 | -0.4 | 69.0* | 10.8 | -11.0
CCC(CN1CCN(C)CC1)NC(=O)Cc1ccc2c(c1)CCC2 (configuration not stated) | / | 46.0* | / | -33.3
NS(=O)(=O)c1cc(Br)c(N=Nc2ccc(O)c3ncccc23)c(Br)c1 | / | 46.5* | / | -16.6
Cc1cccc(OCC(=O)Nc2ccccc2N2CCCCC2)c1 | -0.4 | 3.0 | 0.806 | 52.2
CN(C)c1nc(SCc2ccccc2)nc(N2CCOCC2)n1 | -0.2 | 8.6 | 1.31 | 25.7
COc1ccc(C(CCN2CCOCC2)c2c(O)cc(OC)cc2OC)cc1 (configuration not stated) | / | 17.3 | -0.261 | -2.6
Nc1cc(-c2cccs2)nn(CC(=O)Nc2ccccc2Cl)c1=O | / | 7.4 | / | -16.1
Cc1cc(C(C)(C)C)oc1C(=O)N(CC(=O)NC1CCCC1)c1ccc(F)cc1 | -0.3 | 14.6 | -0.368 | 1.4
CC1=NOC(=O)/C1=C\c1ccc(-c2cc(Cl)ccc2Cl)o1 | -0.4 | 60.5* | -0.0177 | -14.6
COc1ccc(N(C(=O)c2ccco2)C(C(=O)NC2CCCCC2)c2ccccc2)cc1 (configuration not stated) | -0.5 | 10.6 | 0.728 | 61.5*!
CCCSc1nc2c(c(=O)[nH]c(=O)n2C)n1Cc1cccc(C)c1 | / | 9.0 | / | 70.4*
NC(=O)CSc1nnc(-c2ccco2)n1Cc1ccco1 | / | 5.6 | / | -19.1
CCn1c(COc2ccc(Br)cc2)nnc1SC | / | 9.3 | / | -15.7
CC(C)N1CCN(C2CCCC2)CC1 | / | 4.0 | / | 11.3
COc1ccc(C(=O)NC(=S)Nc2ccc(S(=O)(=O)Nc3nccs3)cc2)cc1OC | / | 43.4* | / | -137.8
CCN(CC)CCNC(=O)c1[nH]c2ccc(OCc3ccccc3)cc2c1C | -0.2 | 8.9 | i | -95.8
Cc1ccc(C)c(OCCCC(=O)Nc2nnc(C3CCCO3)s2)c1 (configuration not stated) | / | 12.4 | / | 6.5
COc1ccc(NC(=S)NCCc2c[nH]c3ccccc23)c(OC)c1 | -0.5 | 55.0* | 0.235 | -57.9
COc1ccc(-c2c(C)nn3cc(C(=O)c4ccccc4O)cnc23)cc1 | / | 3.3 | / | 11.4
COc1ccccc1C(c1nnnn1C1CCCC1)N1CCN(Cc2ccc3c(c2)OCO3)CC1 (configuration not stated) | / | 10.2 | / | 38.5
SMILES | Hsp70 act | PGE2 EP2 inh | Dynein transport | EP2 mod
CCCNC(=O)COC(=O)CCC(=O)c1ccc(F)cc1 | -0.2 | 12.6 | 1 | -6.6
Cc1sc2ccccc2[n+]1CC(O)CS(=O)(=O)[O-] (configuration not stated) | / | 12.3 | / | -1.0
O=S(=O)(c1ccc(Cl)cc1)c1snnc1-c1ccccc1 | -0.1 | 12.8 | -1.41 | 44.7
CC1=NOC(=O)/C1=C/c1ccc(-c2ccc(Cl)cc2)o1 | 0.0 | 184.5* | -0.957 | -44.7
c1ccc2c(c1)nc(N1CCCCCC1)c1ccccc12 | / | 6.7 | 0.269 | 63.1*
CCOC(=O)c1ccccc1NC(=O)CSc1nnnn1C1CCCCC1 | -0.1 | 3.2 | -1.27 | 63.6*!
C[C@H]1[C@H](C)OC(=O)C[C@H](O)C[C@H](O)C[C@H](O)CC[C@H](O)[C@H](O)CC(=O)C[C@H](O)[C@H](C(=O)O)[C@H](O)C[C@H](O[C@H]2O[C@@H](C)[C@H](O)[C@@H](N)[C@@H]2O)C=CC=CC=CC=CCCC=CC=C[C@@](C)(O)[C@H]1O | / | 43.9* | / | 19.7
CCNC(=S)NNC(=O)c1cc(-c2cccc(C)c2)nc2ccccc12 | -0.3 | 8.3 | 0.253 | -7.7
CCN1/C(=C/C(C)=C/c2sc3ccccc3[n+]2CC)Sc2ccccc21 | 0.3 | + | 12 | -255.4
COc1ccc(CNC(=O)CN2C(=O)c3cccc4cccc2c34)cc1 | / | 6.7 | / | -55.9
COc1ccc(-c2cc(-c3ccc(O)cc3)nc(N)c2C#N)cc1OC | -0.2 | 40.2*! | -0.642 | -11.1
O=C(Nc1ccccc1N1CCCCC1)c1cccs1 | -0.2 | 3.8 | -0.0329 | 60.6*
CC(C)(C)NC(=O)CN(C(=O)c1ccc2c(c1)OCCO2)c1ccccc1F | / | 5.9 | / | 0.8
N#Cc1c(SCC(=O)O)nc(-c2ccccc2)c2c1CCCC2 | -0.2 | 44.7* | -0.896 | 43.4
CC(=O)C(C(C)=O)c1c(Cl)c(O)c(O)c2c(C(=O)c3ccccc3)coc12 | -0.2 | 56.6* | -1.02 | -27.3
O=S(=O)(Nc1cc(Cl)ccc1N1CCCCC1)c1cccs1 | -0.5 | 6.0 | -0.471 | 44.9
C[C@@]12CCC(=O)C=C1CC[C@H]1[C@H]2[C@@H](O)C[C@]2(C)[C@@H]1CC[C@@]2(O)C(=O)COC(=O)C1CCCC1 | / | 49.6* | / | -5.9
CCOC(=O)Cn1nc2c(C)cc3ccc(OC)cc3n2c1=O | / | 3.9 | / | -25.4
COc1cc(OC)cc(C(=O)Nc2ccc(-c3nc4ccccc4o3)cc2)c1 | -0.4 | 51.7* | 0.724 | -37.5
C[C@H]1CC(C)(C)C[C@@](OCCN2CCCCC2)(c2ccccc2)C1 | / | 53.4* | / | 6.8
CCNc1ccc(S(=O)(=O)C(F)(F)F)cc1NC(=O)C12CCC(CC1)C2 | -0.5 | 76.0* | 0.665 | -4.0
C/C(N[O-])=C(\C)[N+]([O-])=[Fe].CC(=N\[O-])/C(C)=N/[O-].[NH2-].c1c[nH+]c[n-]1 | / | 44.4* | / | -8.6
COc1ccc2cc(C#N)c(SCC(=O)OC(C)C)nc2c1 | / | 14.9 | / | 84.1*
O=S(=O)(O)[C@@H](CO)c1ccccc1 (tested in a mixture with another compound) | / | 49.0* | / | 24.3
O=C(Nc1ccc(-c2nc3ccccc3o2)cc1)c1cccnc1 | 0.4 | 57.7*! | 0.486 | -101.5
SMILES | Hsp70 act | PGE2 EP2 inh | Dynein transport | EP2 mod
CN(C)Cc1c(O)ccc2ccccc12 | / | 5.7 | 1.04 | -21.7
Cc1ccccc1NC1=NC(=S)N(c2ccccc2)C12CCCCC2 | -0.1 | 9.2 | -0.737 | 62.0*
N#CC(=NCCO)C1=C(O)c2ccccc2C1=O | / | 11.9 | / | -2.7
CCNC(=S)NNC(=O)c1cc(-c2cccnc2)nc2ccccc12 | -0.2 | 43.5* | -0.145 | 22.1
COc1ccc(CCNS(=O)(=O)c2ccc(C(=O)N3CCc4ccccc4C3)cc2)cc1OC | / | 10.6 | / | -56.7
CCN(CC)CCN(Cc1cc2ccc(C)cc2[nH]c1=O)C(=S)Nc1ccc(F)cc1 | / | 9.5 | / | -64.6
O=C1c2ccccc2C(=O)c2c1ccc(N1C(=O)c3ccccc3C1=O)c2-c1c(N2C(=O)c3ccccc3C2=O)ccc2c1C(=O)c1ccccc1C2=O | / | 45.5* | / | -0.4
O=C1c2ccccc2C(Nc2ccc3c(c2)OCCO3)N1Cc1ccc2c(c1)OCO2 (configuration not stated) | -0.1 | 4.1 | -0.574 | -6.4
O=[N+]([O-])c1ccc(Cl)cc1Sc1nc2ccccc2o1 | 0.3 | 7.4 | -1.2 | 41.7
C[N+]1([C@H](CO)Cc2c[nH]c3ccccc23)Cc2ccccc2C1 | / | 49.5* | / | 18.6

Screening results as filed in PubChem BioAssay.
